An excerpt weighted towards active compounds, which were near 3.1% of everything screened.
hERG rescue: shields human hERG channel from block by proarrhythmic agents; AID 1511; Q12809; 310,000 tested, 0.51% active; CHO-hERG, FluxOR thallium flux, dofetilide IC70 present; activation (rescue from dofetilide block), less the hit threshold, % at 10 µM;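 active = activation above the mean of controls blocked by dofetilide plus 5 SD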;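 also: thallium influx through hERG after potassium depolarization seen as dye fluorescence rise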
KCNQ1 pot: human KCNQ1 channel potentiation or activation | P51787 | CHO-K1 KCNQ1, thallium flux FluxOR fluorescence; hits give high values | B-score at 10 µM | 310,000 tested, 0.35% active;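 active = fluorescence ratio B-score, a plate-corrected score, at least three library SD, with initial intensity B-score within 5 SD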
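System: Stable KCNQ1 CHO-K1 line | Incubation: 90 min dye loading and 20 min compound exposure, both at room temperature | Measure: Ratio B score | Medium: Assay buffer for compound exposure, DMSO matched across wells | Compound dosing: Single-concentration screen | Probe or stimulus: K+/Tl+ depolarizing stimulus | Measured by: Kinetic FluxOR fluorescence, 10 s baseline plus 110 s post-stimulus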
KCNK9 block: blocks the human KCNK9 two-pore domain potassium channel; Q9NPC2; B-score at 10 µM; AID 488922; 310,000 tested, 1.2% active; HEK293 KCNK9, FluxOR thallium flux fluorescence; hits give low values;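 active = ratio B-score over 3 SD below the library mean, with starting fluorescence within 5 SD of its mean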;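 also: negative B-score means less thallium flux so channel inhibition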
KCNQ1 block: human KCNQ1 channel inhibition; P51787; B-score at 10 µM; AID 2642; 310,000 tested, 1.3% active; CHO-K1 KCNQ1, FluxOR thallium flux fluorescence; hits give high values;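 active = compounds whose thallium flux B-score, printed positive for inhibition, exceeds three library SD while starting fluorescence stays within three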;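 also: channel opened by potassium depolarization with thallium stimulus after 20 min compound exposure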
KCNK3 block: human KCNK3 channel inhibition, primary screen | O14649 | CHO-KCNK3 thallium flux, FluxOR fluorescence; hits give low values | B-score at 10 µM | 340,000 tested, 0.84% active | AID 602410;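 active = B-score under library mean minus 4 SD, starting fluorescence ratio at most library mean plus 5 SD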;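 also: more negative B-score means stronger inhibition of thallium flux through KCNK3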
KCNK9 inh conf: human KCNK9 inhibitor confirmation. shares compounds with KCNK9 block. HEK293 KCNK9 cells, FluxOR thallium flux fluorescence. inhibition, % at 10 µM. 4,900 tested, 43% active;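 active = thallium signal inhibited by more than 5 SD of the compound-free buffer control wells, on both duplicate plates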;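 also: 0% = assay buffer control wells without compound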
Kir21 sel: mouse Kir2.1 off-target activity of KCNK9 modulators; shares compounds with KCNK9 block; Kir2.1 cells, FluxOR thallium flux fluorescence; inhibition, % at 10 µM; 4,900 tested, 4% active;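 active = thallium signal drop more than 5 SD beyond the mean of the no-compound control wells, seen in both duplicate plates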;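 also: signal is fluorescence rise after thallium addition divided by baseline fluorescence; plate controls were assay buffer only for no effect and full block by chlorpromazine control for full effect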
KCNK9 uninduced: second check of KCNK9 modulator effects in non-induced HEK293 cells; shares compounds with KCNK9 block; FluxOR thallium flux; inhibition, % at 10 µM; 4,900 tested, 40% active;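 active = thallium signal drop beyond 5 SD of the untreated control mean, on both duplicate plates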;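 also: plate controls were buffer only IC0 wells for no effect and SID17386958 at its maximal inhibitory level for full effect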
An asterisk follows results filed as active; i = inactive; · = no result given; ! = not active in a repeat.

SMILES	hERG rescue	KCNQ1 pot	KCNK9 block	KCNQ1 block	KCNK3 block	KCNK9 inh conf	Kir21 sel	KCNK9 uninduced
Cc1nnc(SCc2ccc(Cl)cc2)nc1/C=C/N(C)C	-12	i	i	i	i	i	i	i
CC(=O)CCC(=O)N1CCC(n2nccc2NC(=O)c2ccccc2C)CC1	-4	i	i	i	i	·	·	·
CCn1cc(/C=N\NC(=O)c2ccc3c(c2)c(C)c(C)n3Cc2ccccc2)c(C)n1	-3	i	-19*	i	i	68%*	i	27%*
CCOc1ccc(NC(=O)C23CC4CC(C2)CC(c2ccccc2)(C4)C3)cc1	-3	i	i	i	i	i	i	i
Cc1cc(C)c(S(=O)(=O)N2CCCCC2CCNC(=O)C(=O)NC2CC2)c(C)c1 (configuration not stated)	-5	i	i	i	i	·	·	·
CC1CCCCC1NC(=O)C(C)N1C(=O)c2ccccc2C1=O (configuration not stated)	·	·	·	·	i	·	·	·
COc1cccc(CN(C)C(=O)C(Cc2ccccc2)NC(=O)c2ccccc2)c1OC (configuration not stated)	-28	i	i	i	i	·	·	·
CCCCN(C(=O)c1ccc(N(C)S(=O)(=O)c2ccc(C)cc2)cc1)c1c(N)n(CC(C)C)c(=O)[nH]c1=O	·	·	·	·	i	·	·	·
CCOC(=O)N1CCc2c(sc3c2c(=O)n(Cc2ccccc2)c(=O)n3Cc2ccccc2F)C1	-10	i	i	i	i	i	i	i
O=S(=O)(c1cccc2cccnc12)N1CCN(Cc2ccc3c(c2)OCO3)CC1	0	i	i	i	i	i	i	i
CN(C)c1nc(SCc2ccc(Cl)cc2)nc2c1CCCC2	-10	i	-9.9*	i	i	34%*	i	56%*
CS(=O)(=O)N(Cc1cccc(CN(C(C(=O)O)c2ccccc2)S(C)(=O)=O)c1)C(C(=O)O)c1ccccc1 (configuration not stated)	-3	i	i	i	i	·	·	·
Cc1ccc(C2=CC(c3ccccc3)n3ncnc3N2)cc1 (configuration not stated)	-2	i	i	i	i	·	·	·
Cc1ccc(CSCC(=O)N/N=C/c2cccc(OC3CSC3)c2)cc1	-9	i	i	i	i	i	i	i
CC(=O)Nc1c2c(nn1-c1cccc(Cl)c1)CS(=O)(=O)C2	-6	i	i	i	i	·	·	·
CCCCN1C(=O)/C(=C2\SC(N3CCCCC3)=NC2=O)c2ccccc21	-14	i	i	i	i	·	·	·
Cc1ccc(NC(=O)c2c(C(F)(F)F)nn(C)c2SCc2cccc(C(F)(F)F)c2)cc1C	-11	i	i	i	i	·	·	·
O=C(Cc1ccc2c(c1)OCCO2)Nc1cc(C(F)(F)F)ccc1N1CCOCC1	·	·	·	·	i	·	·	·
C/C(CCc1ccccc1)=N\NC(=S)NCCc1ccccc1	-8	i	i	i	i	·	·	·
Cc1cc(Cl)ccc1OC(C)C(=O)N1CCCN(C(=O)C(C)Oc2ccc(Cl)cc2C)CC1 (configuration not stated)	-6	i	-15*	i	i	58%*	i	30%*
Cc1cccc2nc(-c3ccccc3)nc(N[C@@H](CO)c3ccccc3)c12	-12	i	-8.3*	i	i	50%*	i	44%*
COc1ccc(-c2n(CC(=O)OC3CC(C)CCC3C(C)C)c3ccccc3[n+]2C)cc1 (configuration not stated)	-31	i	-17*	11*	i	73%*	80%*	i
CNC[C@H](Cc1ccccc1)NC[C@@H](Cc1cccc2ccccc12)NCCc1ccc(C)cc1	-28	i	-9.5*	11*	i	70%*	76%*	58%*
S=C(NCc1cccs1)Nc1ccccc1	-7	i	i	i	i	·	·	·
CCOCCn1c(=O)c2c(nc3n2CC(C)CN3CCc2ccccc2)n(C)c1=O (configuration not stated)	-9	i	i	i	i	·	·	·
SMILES	hERG rescue	KCNQ1 pot	KCNK9 block	KCNQ1 block	KCNK3 block	KCNK9 inh conf	Kir21 sel	KCNK9 uninduced
O=C(CSc1ccc(F)cc1)N1CCOCC1	-2	i	i	i	i	·	·	·
COc1ccc(-n2ccn(CC(=O)Nc3ccccc3OC)c(=O)c2=O)cc1	-6	i	i	i	i	·	·	·
CC(C)N(CCNC(=O)COc1ccc2oc3c(c2c1)CCCC3)C(C)C	-15	i	i	i	i	·	·	·
CCOc1ccc(OCCOCCOc2ccccc2Cl)cc1	-8	i	i	i	i	i	i	i
CCCCCCCCCCCCCCCCn1cc[n+](C)c1	-37	i	-12*!	10*!	-12*!	62%*	44%*	26%*
Cc1cccc(-n2cnc3c(c2=O)c2nc4ccccc4nc2n3Cc2ccco2)c1	-10	i	i	i	i	·	·	·
COc1ccc(NC(=O)c2csc(Cc3ccc(Cl)cc3)n2)cc1	-12	i	i	i	i	·	·	·
Cc1ccc(S(=O)(=O)NCCC(=O)NNC(=O)c2ccccc2Cl)cc1C	·	·	·	·	i	·	·	·
CCOc1ccc(/C=C/C(=O)c2cc(Br)ccc(=O)c2O)cc1	·	·	·	·	i	·	·	·
NS(=O)(=O)c1cccc(NC(=O)COC(=O)CCc2ccccc2)c1	-11	i	i	i	i	·	·	·
CCOC(=O)/C(C#N)=C1\Nc2ccccc2N=C1N(CC(C)C)CC(C)C	-18	i	i	i	i	·	·	·
CCC(=O)N(CCC(Cc1ccccc1)c1ccco1)Cc1ccco1 (configuration not stated)	-23	i	-9.9*	i	i	46%*	50%*	36%*
CC(=O)c1ccc(-c2ccc(C(=O)NC3CC(C)(C)NC(C)(C)C3)o2)cc1	-9	i	i	i	i	·	·	·
CCCCC(=O)N(c1ccc(C(=O)O)cc1)c1nc(-c2ccc(Cl)cc2)c(CC)s1	-10	i	i	i	i	i	i	i
O=S(=O)(N/N=C/c1ccc(Cl)cc1)c1ccc(Cc2ncc(C(F)(F)F)cc2Cl)s1	-17	i	i	10*	-9.3*	i	i	i
CC1CCCN(c2nc(-c3cccnc3)nc3scc(-c4ccccc4)c23)C1 (configuration not stated)	-15	i	-9.1*	i	i	35%*	i	35%*
CCOC(=O)c1c(-c2cccc([N+](=O)[O-])c2)csc1NC(=O)C1CC1	-8	i	-8.3*	i	i	24%*	i	24%*
CCOC(=O)N1CCN(C(=O)COC(=O)C2CCN(S(=O)(=O)c3ccc(C)c(C)c3)CC2)CC1	-7	i	i	i	i	·	·	·
